{"source": "ChEMBL document CHEMBL4251731", "about": "“Combined Acylselenourea-Diselenide Structures: New Potent and Selective Antitumoral Agents as Autophagy Activators” (ACS Med Chem Lett, 2018)", "key": {"MCF7 [1]": {"test_system": "MCF7", "assay": "Upregulation of LC3B1 expression in human MCF7 cells at 10 uM after 24 hrs by Western blot analysis", "type": "functional, cell-based", "outline": "(§1)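 MCF-7 cells exposed to 10 μM compound for 24 h; autophagy markers Beclin1 and LC3B assessed by Western blot.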"}, "MCF7 [2]": {"test_system": "MCF7", "assay": "Cytotoxicity against human MCF7 cells assessed as growth inhibition after 72 hrs by MTT assay", "type": "functional", "settings": "MCF7, 72 h", "outline": "(§2)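 MTT growth assay; each compound first tested at five concentrations from 0.01 to 100 μM for 72 h, with further dilutions for some compounds. GI50 taken as concentration reducing growth by 50% versus control.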"}, "PC-3": {"test_system": "PC-3", "assay": "Cytotoxicity against human PC3 cells assessed as growth inhibition after 72 hrs by MTT assay", "type": "functional", "settings": "PC-3, 72 h", "outline": "as §2"}, "Calu-1": {"test_system": "Calu-1", "assay": "Cytotoxicity against human HTB-54 cells assessed as growth inhibition after 72 hrs by MTT assay", "type": "functional", "settings": "Calu-1, 72 h", "outline": "as §2"}, "HT-29": {"test_system": "HT-29", "assay": "Cytotoxicity against human HT-29 cells assessed as growth inhibition after 72 hrs by MTT assay", "type": "functional", "settings": "HT-29, 72 h", "outline": "as §2"}, "K562": {"test_system": "K562", "assay": "Cytotoxicity against human K562 cells assessed as growth inhibition after 72 hrs by MTT assay", "type": "functional", "settings": "K562, 72 h", "outline": "as §2"}, "CCRF-CEM [3]": {"test_system": "CCRF-CEM", "assay": "Cytotoxicity against human CCRF-CEM cells assessed as growth inhibition after 72 hrs by MTT assay", "type": "functional", "outline": "as §2"}, "[4]": {"assay": "Cytotoxicity against human 184B5 cells assessed as growth inhibition after 72 hrs by MTT assay", "type": "cell-based", "outline": "as §2"}, "[5]": {"assay": "Selectivity index, ratio of GI50 for human 184B5 cells to GI50 for human MCF7 cells", "type": "toxicity", "settings": "184B5 cells versus MCF7 cells, read-out: RatioGI50", "outline": "(§3)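 Selectivity index computed as GI50 in the nonmalignant line divided by GI50 in the homologous cancer line (184B5/MCF-7 for breast; BEAS-2B/HTB-54 for lung), GI50 from 72 h MTT.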"}, "[6]": {"assay": "Cytotoxicity against human BEAS2B cells assessed as growth inhibition after 72 hrs by MTT assay", "type": "cell-based", "settings": "BEAS-2B cells", "outline": "as §2"}, "[7]": {"assay": "Selectivity index, ratio of GI50 for human BEAS2B cells to GI50 for human HTB-54 cells", "type": "toxicity", "settings": "BEAS-2B cells versus HTB-54 cells, read-out: RatioGI50", "outline": "as §3"}, "CCRF-CEM [8]": {"test_system": "CCRF-CEM", "assay": "Potency index, ratio of cisplatin GI50 to compound GI50 for human CCRF-CEM cells", "type": "functional"}, "CCRF-CEM [9]": {"test_system": "CCRF-CEM", "assay": "Potency index, ratio of etoposide GI50 to compound GI50 for human CCRF-CEM cells", "type": "functional"}, "CCRF-CEM [10]": {"test_system": "CCRF-CEM", "assay": "Potency index, ratio of methylseleninic acid GI50 to compound GI50 for human CCRF-CEM cells", "type": "functional"}, "MCF7 [11]": {"test_system": "MCF7", "assay": "Potency index, ratio of cisplatin GI50 to compound GI50 for human MCF7 cells", "type": "functional"}, "MCF7 [12]": {"test_system": "MCF7", "assay": "Potency index, ratio of etoposide GI50 to compound GI50 for human MCF7 cells", "type": "functional"}, "MCF7 [13]": {"test_system": "MCF7", "assay": "Potency index, ratio of methylseleninic acid GI50 to compound GI50 for human MCF7 cells", "type": "functional"}, "MCF7 [14]": {"test_system": "MCF7", "assay": "Cell cycle arrest in human MCF7 cells assessed as increase in sub-G1 population at 1 uM after 24 hrs by TUNEL assay", "type": "functional, cell-based", "outline": "(§4)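 MCF-7 cell cycle distribution by flow cytometry after increasing concentrations (1 to 20 μM) for 24 h, or 10 μM over a time course (6 to 48 h); sub-G1 (hypodiploid), S and G2/M fractions scored.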"}, "MCF7 [15]": {"test_system": "MCF7", "assay": "Cell cycle arrest in human MCF7 cells assessed as increase in sub-G1 population at 10 uM after 6 hrs by TUNEL assay", "type": "functional, cell-based", "outline": "as §4"}, "MCF7 [16]": {"test_system": "MCF7", "assay": "Cell cycle arrest in human MCF7 cells assessed as accumulation at G2/M-phase at 10 to 20 uM after 24 hrs by TUNEL assay relative to control", "type": "functional", "outline": "as §4"}, "MCF7 [17]": {"test_system": "MCF7", "assay": "Cell cycle arrest in human MCF7 cells assessed as accumulation at S-phase at 10 to 20 uM after 24 to 72 hrs by TUNEL assay relative to control", "type": "functional"}, "MCF7 [18]": {"test_system": "MCF7", "assay": "Induction of apoptosis in human MCF7 cells assessed as increase in subdiploid population at 10 uM after 24 hrs in presence of PI3K inhibitor wortmannin by TUNEL assay", "type": "functional, cell-based"}, "MCF7 [19]": {"test_system": "MCF7", "assay": "Induction of apoptosis in human MCF7 cells assessed as increase in subdiploid population at 10 uM after 24 hrs in presence of chloroquine by TUNEL assay", "type": "functional, cell-based"}, "MCF7 [20]": {"test_system": "MCF7", "assay": "Induction of apoptosis in human MCF7 cells assessed as increase in subdiploid population at 10 uM after 24 hrs in presence of pan-caspase inhibitor Z-VAD-FMK by TUNEL assay", "type": "functional, cell-based"}, "MCF7 [21]": {"test_system": "MCF7", "assay": "Upregulation of Beclin1 expression in human MCF7 cells at 10 uM after 24 hrs by Western blot analysis", "type": "functional, cell-based", "outline": "as §1"}, "MCF7 [22]": {"test_system": "MCF7", "assay": "Upregulation of LC3B2 expression in human MCF7 cells at 10 uM after 24 hrs by Western blot analysis", "type": "functional, cell-based", "outline": "as §1"}}, "note": "Calls of active or inactive are those of the source. The calls are words filed in the database; no cut-off is given here.", "data": [{"compound": "COc1cc(OC)cc(C(=O)NC(=[Se])Nc2ccc([Se][Se]c3ccc(NC(=[Se])NC(=O)c4cc(OC)cc(OC)c4)cc3)cc2)c1", "values": [{"measurement": "Activity", "setting": "MCF7 [1]", "value": "Active"}, {"measurement": "GI50", "setting": "MCF7 [2]", "value": 0.000151, "unit": "µM"}, {"measurement": "GI50", "setting": "PC-3", "value": 0.0785, "unit": "µM"}, {"measurement": "GI50", "setting": "Calu-1", "value": 20.2, "unit": "µM"}, {"measurement": "GI50", "setting": "HT-29", "value": 17.1, "unit": "µM"}, {"measurement": "GI50", "setting": "K562", "value": "> 100", "unit": "µM"}, {"measurement": "GI50", "setting": "CCRF-CEM [3]", "value": 0.0935, "unit": "µM"}, {"measurement": "GI50 at 72 h", "setting": "[4]", "value": 10.5, "unit": "µM"}, {"measurement": "selectivity ratio", "setting": "[5]", "value": 69700}, {"measurement": "GI50 at 72 h", "setting": "[6]", "value": 9.72, "unit": "µM"}, {"measurement": "selectivity ratio", "setting": "[7]", "value": 0.48}, {"measurement": "RatioGI50", "setting": "CCRF-CEM [8]", "value": "≥ 10"}, {"measurement": "RatioGI50", "setting": "CCRF-CEM [9]", "value": "≥ 10"}, {"measurement": "RatioGI50", "setting": "CCRF-CEM [10]", "value": "≥ 10"}, {"measurement": "RatioGI50", "setting": "MCF7 [11]", "value": "≥ 100"}, {"measurement": "RatioGI50", "setting": "MCF7 [12]", "value": "≥ 100"}, {"measurement": "RatioGI50", "setting": "MCF7 [13]", "value": "≥ 100"}, {"measurement": "Activity", "setting": "MCF7 [14]", "value": "Active"}, {"measurement": "Activity", "setting": "MCF7 [15]", "value": "Active"}, {"measurement": "Activity", "setting": "MCF7 [16]", "value": ">40", "unit": "%"}, {"measurement": "Activity", "setting": "MCF7 [17]", "value": "<10", "unit": "%"}, {"measurement": "Activity", "setting": "MCF7 [18]", "value": "inactive"}, {"measurement": "Activity", "setting": "MCF7 [19]", "value": "inactive"}, {"measurement": "Activity", "setting": "MCF7 [20]", "value": "Active"}, {"measurement": "Activity", "setting": "MCF7 [21]", "value": "Active"}, {"measurement": "Activity", "setting": "MCF7 [22]", "value": "Active"}]}]}
